Reference: publication PMC6177519 (Clinical and Experimental Gastroenterology, 2018)
“And” between values parts separate entries of the source, which are not always exact repeats. Equal entries are not always repeated. Where two headings read alike, the source gives them in different places.

Experiments:
[1] = Safety evaluation; assay type: in vivo, healthy adults; details: for Participants with any TEAEs: 60 mg
Summary of the method: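 3-period crossover; single 60 mg test compound, fasted ≥10 h pre and 4 h post, as granules in 20 mL water via 16 French NG tube or oral syringe, or intact capsule with 240 mL water; ≥5-day washout. TEAE: onset/worsening from first dose to 30 days after last; MedDRA 15.0; phone follow-up 5–10 days post final dose; all dosed subjects.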

[2] = dual delayed-release formulation; cited from earlier work
[3] = human, plasma, 60 mg

Compound: Cc1c(OCC(F)(F)F)ccnc1C[S@@+]([O-])c1nc2ccccc2[nH]1 [Dexlansoprazole, dexlansoprazole]
- Tolerability ([1]; 60 mg capsule, single doses, all administration routes): well tolerated
- Participants with any TEAEs ([1]; oral intact capsule, N=52): 12 (23.1%) n (%) and 12 (23.1) n (%)
- Participants with any TEAEs ([1]; oral syringe administration, N=60): 10 (16.7%) n (%) and 10 (16.7) n (%)
- Time of first release of dexlansoprazole after dosing [2]: 1 to 2 h
- Time of second release of dexlansoprazole after dosing [2]: 4 to 5 h
- Tmax ([3]; oral): ~5 h
- Tmax ([3]; po): ~5.5 h
